# Assay results published in ChEMBL document CHEMBL5136969, “A niclosamide-tobramycin hybrid adjuvant potentiates cefiderocol against P. aeruginosa” (2021).
# Active and inactive are the calls of the source.
# Columns and labels:
# Escherichia coli [1] = test: Antibacterial activity against Escherichia coli 94474 assessed as reduction in bacterial growth after 18 hrs by microbroth dilution method; format: functional
# Method in brief: (§1)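 CLSI microbroth dilution in MHB. Overnight cultures were adjusted to 0.5 McFarland in saline, diluted 1:50, and inoculated at about 5 × 10^5 CFU/mL. Agents were 2-fold serially diluted and incubated 18 h at 37 °C. MIC is the lowest concentration without visible turbidity, confirmed by absorbance at 590 nm. Medium with and without cells served as controls.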
# Acinetobacter baumannii [2] = test: Antibacterial activity against Acinetobacter baumannii ATCC 17978 assessed as reduction in bacterial growth after 18 hrs by microbroth dilution method; format: functional; method in brief: as §1
# Pseudomonas aeruginosa [3] = test: Antibacterial activity against MDR clinical isolate Pseudomonas aeruginosa PA86052 assessed as reduction in bacterial growth after 18 hrs by microbroth dilution method; format: functional
# Method in brief: (§2)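 CLSI broth microdilution. Overnight cultures were adjusted in saline to 0.5 McFarland, diluted 1:50 in Mueller-Hinton broth (MHB), and inoculated at about 5 × 10^5 CFU/mL. Agents were 2-fold serially diluted in MHB, mixed 1:1 with inoculum, and held at 37 °C for 18 h. MIC was the lowest concentration with no visible turbidity, confirmed at 590 nm.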
# Enterobacter cloacae [4] = test: Antibacterial activity against Enterobacter cloacae 118564 assessed as reduction in bacterial growth after 18 hrs by microbroth dilution method; format: functional; method in brief: as §1
# Escherichia coli [5] = test: Potentiation of ceftazidime-induced antibiotic activity against Escherichia coli ATCC 25922 assessed as MIC fold reduction at 8 ug/ml after 18 hrs by microbroth dilution method; format: functional; conditions: dose 8 µg/ml
# Method in brief: (§3)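 Adjuvant held at a fixed 8 μg/mL while the antibiotic was 2-fold serially diluted in Mueller-Hinton broth (MHB), per CLSI microbroth dilution. Overnight cultures were adjusted in saline to 0.5 McFarland, then diluted 1:50 in MHB to about 5 × 10^5 CFU/mL final, and incubated 18 h at 37 °C. MIC was the lowest concentration with no visible turbidity, confirmed at 590 nm. Fold potentiation = MIC alone / MIC with adjuvant.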
# Enterobacter cloacae [6] = test: Antibacterial activity against Enterobacter cloacae 117029 assessed as potentiation of cefiderocol antibacterial activity by measuring FIC after 18 hrs by microbroth dilution method; format: functional
# Method in brief: (§4)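 Checkerboard in Mueller-Hinton broth: cefiderocol 2-fold diluted on one axis, adjuvant 2-fold on the other. Overnight cultures were adjusted to 0.5 McFarland in saline, diluted 1:50 in MHB, and inoculated at about 5 × 10^5 CFU/mL. Incubation was 18 h at 37 °C. Turbidity was read visually and confirmed at 590 nm. FIC index = FIC of antibiotic + FIC of adjuvant; ≤0.5 synergy, >4 antagonism.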
# Acinetobacter baumannii [7] = test: Antibacterial activity against Acinetobacter baumannii LAC-4 assessed as reduction in bacterial growth after 18 hrs in presence of cefiderocol by microbroth dilution method; format: functional; method in brief: as §4
# Pseudomonas aeruginosa [8] = test: Antibacterial activity against MDR clinical isolate Pseudomonas aeruginosa PA262 assessed as reduction in bacterial growth after 18 hrs by microbroth dilution method; format: functional; method in brief: as §2
# Pseudomonas aeruginosa [9] = test: Potentiation of ceftazidime-induced antibiotic activity against MDR clinical isolate Pseudomonas aeruginosa PA260 assessed as MIC fold reduction at 8 ug/ml after 18 hrs by microbroth dilution method; format: functional, organism-based; conditions: dose 8.0 µg/ml; method in brief: as §3
# Pseudomonas aeruginosa [10] = test: Potentiation of cefotaxime-induced antibiotic activity against MDR clinical isolate Pseudomonas aeruginosa PA264 assessed as MIC fold reduction at 8 ug/ml after 18 hrs by microbroth dilution method; format: functional, organism-based; conditions: dose 8.0 µg/ml; method in brief: as §3
# Pseudomonas aeruginosa [11] = test: Antibacterial activity against colistin-resistant clinical isolate Pseudomonas aeruginosa PA101243 assessed as reduction in bacterial growth by measuring FIC index after 18 hrs by microbroth dilution method; format: functional
# Method in brief: (§5)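 Checkerboard in MHB (iron-replete, not iron-depleted CAMHB). Cefiderocol was 2-fold serially diluted along one axis and the adjuvant along the other. Inoculum was 0.5 McFarland diluted 1:50, about 5 × 10^5 CFU/mL final. Incubation was 18 h at 37 °C, with turbidity read visually and confirmed at 590 nm. FIC was the MIC in combination over the MIC alone for each agent, and the FIC index was their sum. Cut-offs were ≤0.5 synergy, >0.5–4 additive, >4 antagonism.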
# Pseudomonas aeruginosa [12] = test: Antibacterial activity against MDR clinical isolate Pseudomonas aeruginosa PA100036 assessed as reduction in bacterial growth after 18 hrs in presence of cefiderocol by microbroth dilution method; format: functional
# Method in brief: (§6)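 Checkerboard in MHB. Cefiderocol was 2-fold serially diluted along one axis and the adjuvant along the other. Inoculum was prepared from 0.5 McFarland saline suspensions diluted 1:50 in MHB, giving about 5 × 10^5 CFU/mL final. Plates ran 18 h at 37 °C, with turbidity confirmed at 590 nm. FIC = combination MIC ÷ MIC alone for each agent, and FIC index = sum of both. Interpretation: ≤0.5 synergy, >0.5–4 additive, >4 antagonism.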
# Klebsiella pneumoniae [13] = test: Antibacterial activity against Klebsiella pneumoniae KP113254 assessed as reduction in bacterial growth after 18 hrs in presence of cefiderocol by microbroth dilution method; format: functional; method in brief: as §6
# Escherichia coli [14] = test: Potentiation of doxycycline-induced antibiotic activity against Escherichia coli ATCC 25922 assessed as MIC fold reduction at 8 ug/ml after 18 hrs by microbroth dilution method; format: functional; conditions: dose 8 µg/ml; method in brief: as §3
# Acinetobacter baumannii [15] = test: Potentiation of cefiderocol-induced antibiotic activity against Acinetobacter baumannii ATCC 17978 assessed as MIC fold reduction at 8 ug/ml after 18 hrs by microbroth dilution method; format: functional; conditions: dose 8 µg/ml
# Method in brief: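 Initial screen in MHB using a fixed 8 μg mL−1 of adjuvant combined with each antibiotic under 2-fold dilution. Broth microdilution used about 5 × 10^5 CFU/mL at 37 °C for 18 h, with visible turbidity read and confirmed at 590 nm. Fold-potentiation = antibiotic MIC alone ÷ antibiotic MIC with adjuvant.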
# Pseudomonas aeruginosa [16] = test: Antibacterial activity against […] Pseudomonas aeruginosa PAO1 assessed as potentiation of cefiderocol antibacterial activity by measuring FIC index after 18 hrs by microbroth dilution method; format: functional; method in brief: as §6
# Pseudomonas aeruginosa [17] = test: Potentiation of moxifloxacin-induced antibiotic activity against Pseudomonas aeruginosa PAO1 assessed as MIC fold reduction at 8 ug/ml after 18 hrs by microbroth dilution method; format: functional; conditions: dose 8 µg/ml
# Pseudomonas aeruginosa [18] = test: Antibacterial activity against […] Pseudomonas aeruginosa PAO1 assessed as reduction in bacterial growth after 18 hrs in presence of cefiderocol by microbroth dilution method; format: functional; method in brief: as §6
# Pseudomonas aeruginosa [19] = test: Potentiation of vancomycin-induced antibiotic activity against Pseudomonas aeruginosa PAO1 assessed as MIC fold reduction at 8 ug/ml after 18 hrs by microbroth dilution method; format: functional; conditions: dose 8 µg/ml
# Pseudomonas aeruginosa [20] = test: Antibacterial activity against MDR clinical isolate Pseudomonas aeruginosa PA100036 assessed as potentiation of cefiderocol antibacterial activity by measuring FIC index after 18 hrs by microbroth dilution method; format: functional; method in brief: as §5
# Enterobacter cloacae [21] = test: Antibacterial activity against Enterobacter cloacae 117029 assessed as reduction in bacterial growth after 18 hrs in presence of cefiderocol by microbroth dilution method; format: functional; method in brief: as §4
# Klebsiella pneumoniae [22] = test: Antibacterial activity against Klebsiella pneumoniae KP116381 assessed as reduction in bacterial growth after 18 hrs in presence of cefiderocol by microbroth dilution method; format: functional; method in brief: as §6
# Pseudomonas aeruginosa [23] = test: Potentiation of moxifloxacin-induced antibiotic activity against Pseudomonas aeruginosa PA260 assessed as MIC fold reduction in ID-CAMHB condition at 8 ug/ml after 18 hrs by microbroth dilution method; format: functional, organism-based; conditions: dose 8.0 µg/ml
# Pseudomonas aeruginosa [24] = test: Potentiation of rifampicin-induced antibiotic activity against Pseudomonas aeruginosa PAO1 assessed as MIC fold reduction at 8 ug/ml after 18 hrs by microbroth dilution method; format: functional; conditions: dose 8 µg/ml
structure (smiles),measurement,setting,value
NC[C@H]1O[C@H](O[C@H]2[C@H](OCCCCc3cn(-c4ccc(NC(=O)c5cc(Cl)ccc5O)cc4)nn3)[C@@H](O[C@H]3O[C@H](CO)[C@@H](O)[C@H](N)[C@H]3O)[C@H](N)C[C@@H]2N)[C@H](N)C[C@@H]1O,MIC,Escherichia coli [1],> 128 µg/mL
same,MIC,Acinetobacter baumannii [2],> 128 µg/mL
same,MIC,Pseudomonas aeruginosa [3],> 128 µg/mL
same,MIC,Enterobacter cloacae [4],> 128 µg/mL
same,fold change (FC),Escherichia coli [5],4
same,FIC,Enterobacter cloacae [6],0.5
same,MIC,Acinetobacter baumannii [7],0.25 µg/mL
same,MIC,Pseudomonas aeruginosa [8],> 128 µg/mL
same,Activity,Pseudomonas aeruginosa [9],Active
same,Activity,Pseudomonas aeruginosa [10],Active
same,FIC,Pseudomonas aeruginosa [11],0.125
same,MIC,Pseudomonas aeruginosa [12],0.25 µg/mL
same,MIC,Klebsiella pneumoniae [13],1 µg/mL
same,fold change (FC),Escherichia coli [14],4
same,fold change (FC),Acinetobacter baumannii [15],4
same,FIC,Pseudomonas aeruginosa [16],0.258
same,fold change (FC),Pseudomonas aeruginosa [17],4
same,MIC,Pseudomonas aeruginosa [18],0.5 µg/mL
same,fold change (FC),Pseudomonas aeruginosa [19],4
same,FIC,Pseudomonas aeruginosa [20],1
same,MIC,Enterobacter cloacae [21],4 µg/mL
same,MIC,Klebsiella pneumoniae [22],0.25 µg/mL
same,Activity,Pseudomonas aeruginosa [23],Active
same,fold change (FC),Pseudomonas aeruginosa [24],4
